pIC50, pKi: −log10 of the molar value.
Tests used:
CYP2D6 = CYP2D6 (Homo sapiens, UniProt P10635); assay: Inhibition of CYP2D6 at 1 uM; type: ADME
Method in brief: (§1)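 Compounds were incubated at 37 ± 0.5 °C with agitation with human recombinant CYP isoforms, isoform-selective fluorescent substrates and an NADPH-generating system.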

Cytochrome P450 2C9 = Cytochrome P450 2C9 (Homo sapiens, UniProt P11712); assay: Inhibition of CYP2C9; type: ADME; method in brief: as §1
Histamine H3 receptor [1] = target: Histamine H3 receptor (Homo sapiens, UniProt Q9Y5N1); assay: Displacement of [125I]Iodoproxyfan from recombinant human histamine H3 receptor expressed in HEK293 cells after 60 mins; type: cell-based
Sequence of Histamine H3 receptor (Homo sapiens, UniProt Q9Y5N1) (Q9Y5N1 whole entry): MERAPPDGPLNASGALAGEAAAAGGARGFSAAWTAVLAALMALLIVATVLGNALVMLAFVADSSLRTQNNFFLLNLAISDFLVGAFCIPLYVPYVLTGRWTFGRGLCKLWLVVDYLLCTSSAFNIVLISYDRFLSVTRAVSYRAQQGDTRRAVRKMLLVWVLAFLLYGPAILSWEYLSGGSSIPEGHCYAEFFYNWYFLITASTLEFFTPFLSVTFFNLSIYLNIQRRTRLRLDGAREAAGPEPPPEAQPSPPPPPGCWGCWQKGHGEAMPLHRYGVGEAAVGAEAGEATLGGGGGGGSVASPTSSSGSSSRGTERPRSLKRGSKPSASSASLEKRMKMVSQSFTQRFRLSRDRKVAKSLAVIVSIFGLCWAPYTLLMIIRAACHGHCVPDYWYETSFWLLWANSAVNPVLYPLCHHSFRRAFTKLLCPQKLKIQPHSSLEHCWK

Histamine H3 receptor [2] = target: Histamine H3 receptor (Mus musculus, UniProt P58406); assay: Displacement of [125I]Iodoproxyfan from mouse brain cortex histamine H3 receptor after 60 mins; type: tissue-based
Sequence of Histamine H3 receptor (Mus musculus, UniProt P58406) (P58406 whole entry): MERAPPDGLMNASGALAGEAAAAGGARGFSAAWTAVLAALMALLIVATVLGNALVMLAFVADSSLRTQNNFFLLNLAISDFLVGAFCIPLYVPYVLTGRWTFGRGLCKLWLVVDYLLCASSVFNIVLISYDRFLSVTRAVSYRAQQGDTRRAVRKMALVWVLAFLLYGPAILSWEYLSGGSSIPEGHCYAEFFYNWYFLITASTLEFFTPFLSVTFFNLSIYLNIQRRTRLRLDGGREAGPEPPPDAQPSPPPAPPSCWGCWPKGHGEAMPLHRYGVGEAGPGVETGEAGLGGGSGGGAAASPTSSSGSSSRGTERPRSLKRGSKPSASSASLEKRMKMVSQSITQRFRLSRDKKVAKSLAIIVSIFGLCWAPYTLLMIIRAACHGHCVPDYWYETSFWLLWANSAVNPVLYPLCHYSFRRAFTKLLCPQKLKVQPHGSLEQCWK
Method in brief: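 Competition binding used [125I]-iodoproxyfan against human recombinant H3R and native mouse brain cortex H3R. Ki values are means of at least two experiments run in duplicate or triplicate, reported as mean ± SEM.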

CYP2C9 = CYP2C9 (Homo sapiens, UniProt P11712); assay: Inhibition of CYP2C9 at 1 uM; type: ADME; method in brief: as §1
Sequence of CYP2C9 (P11712 whole entry): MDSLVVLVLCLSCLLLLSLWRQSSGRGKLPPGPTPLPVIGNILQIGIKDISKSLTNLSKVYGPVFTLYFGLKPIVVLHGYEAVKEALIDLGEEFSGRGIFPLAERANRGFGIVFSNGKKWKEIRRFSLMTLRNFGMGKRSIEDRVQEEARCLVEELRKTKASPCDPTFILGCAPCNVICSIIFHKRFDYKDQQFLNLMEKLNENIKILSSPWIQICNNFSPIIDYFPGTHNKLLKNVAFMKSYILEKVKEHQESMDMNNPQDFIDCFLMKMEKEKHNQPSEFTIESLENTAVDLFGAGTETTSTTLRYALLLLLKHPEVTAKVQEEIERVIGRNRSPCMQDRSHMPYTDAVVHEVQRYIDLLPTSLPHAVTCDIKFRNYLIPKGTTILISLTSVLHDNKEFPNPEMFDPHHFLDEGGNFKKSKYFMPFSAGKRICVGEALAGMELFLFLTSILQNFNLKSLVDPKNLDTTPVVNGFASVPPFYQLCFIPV

CYP3A4 = CYP3A4 (Homo sapiens, UniProt P08684); assay: Inhibition of CYP3A4 at 1 uM; type: ADME; method in brief: as §1
Sequence of CYP3A4 (P08684 whole entry): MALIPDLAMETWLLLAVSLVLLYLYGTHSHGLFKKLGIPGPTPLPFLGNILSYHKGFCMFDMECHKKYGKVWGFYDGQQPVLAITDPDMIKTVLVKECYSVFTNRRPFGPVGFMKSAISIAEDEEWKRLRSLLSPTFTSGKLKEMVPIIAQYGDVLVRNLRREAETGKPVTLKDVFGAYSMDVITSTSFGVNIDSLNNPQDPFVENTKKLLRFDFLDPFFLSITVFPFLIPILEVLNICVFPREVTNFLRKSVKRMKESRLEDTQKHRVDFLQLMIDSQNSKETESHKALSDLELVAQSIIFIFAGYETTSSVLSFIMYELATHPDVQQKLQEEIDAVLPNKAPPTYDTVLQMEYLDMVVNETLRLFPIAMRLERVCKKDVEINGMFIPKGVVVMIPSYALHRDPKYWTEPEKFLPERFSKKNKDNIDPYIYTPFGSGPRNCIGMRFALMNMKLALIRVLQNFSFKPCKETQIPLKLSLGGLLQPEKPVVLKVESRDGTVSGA

Cytochrome P450 2D6 = Cytochrome P450 2D6 (Homo sapiens, UniProt P10635); assay: Inhibition of CYP2D6; type: ADME; method in brief: as §1
Sequence of Cytochrome P450 2D6 (P10635 whole entry): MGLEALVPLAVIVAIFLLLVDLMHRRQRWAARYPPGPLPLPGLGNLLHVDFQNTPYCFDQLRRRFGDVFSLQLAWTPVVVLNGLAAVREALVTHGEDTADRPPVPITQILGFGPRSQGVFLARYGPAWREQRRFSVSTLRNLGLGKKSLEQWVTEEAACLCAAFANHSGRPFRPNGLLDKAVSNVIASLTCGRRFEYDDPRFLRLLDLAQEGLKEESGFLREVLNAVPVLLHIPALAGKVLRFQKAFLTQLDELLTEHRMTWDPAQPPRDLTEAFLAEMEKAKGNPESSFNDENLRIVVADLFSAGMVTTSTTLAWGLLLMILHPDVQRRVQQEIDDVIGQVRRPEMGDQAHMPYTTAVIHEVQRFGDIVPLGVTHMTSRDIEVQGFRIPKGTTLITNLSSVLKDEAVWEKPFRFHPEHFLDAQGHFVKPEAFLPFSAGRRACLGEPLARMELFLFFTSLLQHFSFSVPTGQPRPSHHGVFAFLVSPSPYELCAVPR

Cytochrome P450 3A4 = Cytochrome P450 3A4 (Homo sapiens, UniProt P08684); assay: Inhibition of CYP3A4; type: ADME; method in brief: as §1
Sequence of Cytochrome P450 3A4 (P08684 whole entry): as the sequence (P08684 whole entry) above

Mus musculus = assay: Inverse agonist activity at histamine H3 receptor in po dosed Swiss mouse assessed as brain N-tele-methylhistamine level measured after 90 mins by enzyme immunoassay; type: functional; conditions: 1.5 h
Method in brief: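 Compounds were given orally to at least 6 male Swiss mice per dose. Brain N-tele-methylhistamine was measured by enzyme immunoassay 90 min after dosing. Intrinsic activity was scaled to ciproxifan as the reference full inverse agonist. ED50 is given as mean ± SEM.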

[3] = Tmax in Swiss mouse brain at 10 mg/kg, po by LC-MS/MS; type: ADME, organism-based; design: dose 10 mg/kg, route oral
[4] = AUC (0 to 3 hrs) in Swiss mouse plasma at 10 mg/kg, po by LC-MS/MS; type: ADME, organism-based; design: time < 3 hr, dose 10 mg/kg, route oral
[5] = Tmax in Swiss mouse plasma at 10 mg/kg, po by LC-MS/MS; type: ADME, organism-based; design: dose 10 mg/kg, route oral
[6] = AUC (0 to 3 hrs) in Swiss mouse brain at 10 mg/kg, po by LC-MS/MS; type: ADME, organism-based; design: time < 3 hr, dose 10 mg/kg, route oral
Liver microsomes = assay: Metabolic stability in human liver microsomes at 100 nM upto 250 mins by LC-MS/MS; type: ADME, Microsome; conditions: 0.1 µM
Method in brief: (§2)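 Compound at 100 nM was incubated with pooled human or mouse liver microsomes (0.5 mg/mL protein) plus NADP. Remaining compound was followed over time by LC-MS/MS.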

Liver = assay: Metabolic stability in mouse liver microsomes at 100 nM upto 250 mins by LC-MS/MS; type: ADME, Microsome; conditions: 0.1 µM; method in brief: as §2
[7] = Ratio of AUC (0 to 8 hrs) in Swiss mouse brain to AUC (0 to 8 hrs) in Swiss mouse plasma at 10 mg/kg, po by LC-MS/MS; type: ADME, organism-based; design: dose 10 mg/kg, route oral; conditions: brain and plasma, read-out: Ratio AUC
Method in brief: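 Male Swiss mice given single 10 mg/kg oral dose; plasma and brain tissue sampled over 0–8 h and drug quantified by LC-MS/MS; AUC0-8h computed for each matrix, ratio brain to plasma; mean ± SEM of 3 mice.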

hERG (KCNH2) [8] = target: T1, hERG (KCNH2) (Homo sapiens, UniProt Q12809); assay: Inhibition of human ERG expressed in HEK293 cells at 10 uM by patch clamp assay; type: cell-based; conditions: HEK293 cells expressing human ERG
T1 sequence (Q12809 whole entry): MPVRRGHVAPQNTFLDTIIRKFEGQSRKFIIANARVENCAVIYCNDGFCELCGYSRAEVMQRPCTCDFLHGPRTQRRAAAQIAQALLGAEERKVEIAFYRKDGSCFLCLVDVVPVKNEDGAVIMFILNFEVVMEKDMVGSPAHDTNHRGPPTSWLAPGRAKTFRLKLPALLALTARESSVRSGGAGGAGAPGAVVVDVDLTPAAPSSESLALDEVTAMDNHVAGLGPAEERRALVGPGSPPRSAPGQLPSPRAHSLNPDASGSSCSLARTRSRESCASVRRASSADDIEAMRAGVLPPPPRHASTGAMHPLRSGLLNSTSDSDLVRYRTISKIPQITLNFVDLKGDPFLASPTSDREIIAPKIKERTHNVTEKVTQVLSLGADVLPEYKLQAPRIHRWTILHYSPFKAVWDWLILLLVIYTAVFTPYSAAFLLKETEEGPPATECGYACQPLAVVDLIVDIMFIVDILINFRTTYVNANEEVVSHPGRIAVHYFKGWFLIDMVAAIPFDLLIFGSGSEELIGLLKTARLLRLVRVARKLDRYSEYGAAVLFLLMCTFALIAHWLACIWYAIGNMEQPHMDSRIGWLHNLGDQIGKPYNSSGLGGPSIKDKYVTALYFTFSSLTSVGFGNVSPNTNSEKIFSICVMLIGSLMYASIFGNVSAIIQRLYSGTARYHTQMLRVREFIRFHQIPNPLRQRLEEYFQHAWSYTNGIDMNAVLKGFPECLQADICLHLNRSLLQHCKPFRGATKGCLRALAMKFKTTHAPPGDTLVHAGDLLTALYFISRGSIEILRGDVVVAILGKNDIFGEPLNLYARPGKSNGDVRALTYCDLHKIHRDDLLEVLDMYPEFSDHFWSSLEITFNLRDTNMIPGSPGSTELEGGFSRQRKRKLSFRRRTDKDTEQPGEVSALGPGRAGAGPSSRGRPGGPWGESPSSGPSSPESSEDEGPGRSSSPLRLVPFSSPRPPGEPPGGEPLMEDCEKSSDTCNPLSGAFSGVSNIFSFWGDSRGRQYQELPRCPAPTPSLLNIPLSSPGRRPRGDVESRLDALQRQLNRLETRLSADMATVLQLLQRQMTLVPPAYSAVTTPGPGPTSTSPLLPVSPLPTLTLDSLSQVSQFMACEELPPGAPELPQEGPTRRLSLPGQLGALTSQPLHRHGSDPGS

[9] = AUC (0 to 8 hrs) in Swiss mouse plasma at 10 mg/kg, po by LC-MS/MS; type: ADME, organism-based; design: time < 8 hr, dose 10 mg/kg, route oral
Method in brief: (§3)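 Male Swiss mice received a single 10 mg/kg oral dose. Compound was quantified in plasma and brain tissue by LC-MS/MS over 8 h, and AUC0-8h was derived. Data are mean ± SEM of 3 mice.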

[10] = AUC (0 to 8 hrs) in Swiss mouse brain at 10 mg/kg, po by LC-MS/MS; type: ADME, organism-based; design: time < 8 hr, dose 10 mg/kg, route oral; method in brief: as §3
hERG (KCNH2) [11] = target: T1, hERG (KCNH2); assay: Inhibition of human ERG expressed in HEK293 cells at 1 uM by patch clamp assay; type: cell-based; conditions: HEK293 cells expressing human ERG

Sequence of Cytochrome P450 2C9 (P11712 whole entry): as the sequence (P11712 whole entry) above
Sequence of CYP2D6 (P10635 whole entry, canonical isoform): as the sequence (P10635 whole entry) above

Compound	inhibition at 1 µM (CYP2D6)	pIC50 (Cytochrome P450 2C9)	pKi (Histamine H3 receptor [1])	pKi (Histamine H3 receptor [2])	inhibition at 1 µM (CYP2C9)	inhibition at 1 µM (CYP3A4)	also measured
c1ccc(CN[C@H]2CC[C@H](c3ccc(OCCCN4CCCCC4)cc3)CC2)cc1	20%	6.00	9.59	8.68	47.8%	39.9%	–
CN([C@H]1CC[C@H](c2ccc(OCCCN3CCCCC3)cc2)CC1)S(=O)(=O)c1ccccc1	–	–	8.26	–	–	–	–
CN(C)[C@H]1CC[C@H](c2ccc(OCCCN3CCCCC3)cc2)CC1	–	4.39	–	9.28	–	–	pIC50 (Cytochrome P450 2D6): < 4.00; pIC50 (Cytochrome P450 3A4): 4.37; ED50 (Mus musculus): 3.7 mg/kg
c1cc(OCCCN2CCCCC2)ccc1CN1CCCCC1 [JNJ-5207852]	–	–	–	–	–	–	Tmax [3]: 3 h; AUC(0-t) at 3 h [4]: 1040 ng·h/mL; Tmax [5]: 0.5 h; AUC(0-t) at 3 h [6]: 1100 ng·h/mL
CCCCN[C@H]1CC[C@@H](c2ccc(OCCCN3CCCCC3)cc2)CC1	2.9%	6.00	9.28	–	53.9%	25.4%	–
c1ccc2c(c1)CN([C@H]1CC[C@H](c3ccc(OCCCN4CCCCC4)cc3)CC1)C2	21.9%	–	9.77	8.85	25.1%	8.9%	–
OC1CCN([C@H]2CC[C@H](c3ccc(OCCCN4CCCCC4)cc3)CC2)CC1	15.7%	–	9.24	–	3.4%	3.3%	–
c1cc([C@H]2CC[C@H](N3CCOCC3)CC2)ccc1OCCCN1CCCCC1	–	4.36	9.39	8.80	–	–	pIC50 (Cytochrome P450 2D6): < 4.00; Stability (Liver microsomes): Stable; Stability (Liver): Stable; Kp [7]: 7.4; inhibition at 10 µM (hERG (KCNH2) [8]): 34%; AUC(0-t) at 8 h [9]: 2110 ng·h/mL; AUC(0-t) at 8 h [10]: 15600 ng·h/mL; pIC50 (Cytochrome P450 3A4): 4.18; ED50 (Mus musculus): 1.3 mg/kg
c1ccc(CN[C@H]2CC[C@@H](c3ccc(OCCCN4CCCCC4)cc3)CC2)cc1	–	–	9.54	–	–	–	–
CCCCN[C@H]1CC[C@H](c2ccc(OCCCN3CCCCC3)cc2)CC1	-8.9%	6.00	9.19	–	54.7%	26.6%	–
CN(C)[C@H]1CC[C@@H](c2ccc(OCCCN3CCCCC3)cc2)CC1	–	4.95	–	9.55	–	–	pIC50 (Cytochrome P450 2D6): < 4.00; pIC50 (Cytochrome P450 3A4): 4.30; ED50 (Mus musculus): 3.7 mg/kg
c1cc([C@H]2CC[C@@H](N3CCOCC3)CC2)ccc1OCCCN1CCCCC1	–	–	9.17	–	–	–	–
CC1CCN([C@H]2CC[C@@H](c3ccc(OCCCN4CCCCC4)cc3)CC2)CC1	-7.8%	–	9.25	–	52.9%	26.1%	–
c1cc([C@H]2CC[C@@H](N3CCCC3)CC2)ccc1OCCCN1CCCCC1	–	4.65	9.48	9.00	–	–	pIC50 (Cytochrome P450 2D6): < 4.00; inhibition at 10 µM (hERG (KCNH2) [8]): 15%; inhibition at 1 µM (hERG (KCNH2) [11]): 11%; pIC50 (Cytochrome P450 3A4): 4.38
OC1CCN([C@H]2CC[C@@H](c3ccc(OCCCN4CCCCC4)cc3)CC2)CC1	–	–	9.04	–	–	–	–
CN1CCN([C@H]2CC[C@H](c3ccc(OCCCN4CCCCC4)cc3)CC2)CC1	3.4%	–	9.49	8.64	3.4%	20.9%	–
CN[C@H]1CC[C@H](c2ccc(OCCCN3CCCCC3)cc2)CC1	–	–	8.49	–	–	–	–
c1cc([C@H]2CC[C@@H](N3CCC3)CC2)ccc1OCCCN1CCCCC1	–	–	9.47	–	–	–	–
c1cc([C@H]2CC[C@H](N3CCCCC3)CC2)ccc1OCCCN1CCCCC1	1.4%	–	9.19	9.00	33.5%	5.2%	inhibition at 1 µM (hERG (KCNH2) [11]): 42%; ED50 (Mus musculus): 4.2 mg/kg
c1ccc2c(c1)CN([C@H]1CC[C@@H](c3ccc(OCCCN4CCCCC4)cc3)CC1)C2	–	–	9.39	–	–	–	–
CN1CCN([C@H]2CC[C@@H](c3ccc(OCCCN4CCCCC4)cc3)CC2)CC1	–	–	9.04	–	–	–	–
c1cc([C@H]2CC[C@H](N3CCC3)CC2)ccc1OCCCN1CCCCC1	0.8%	–	9.60	8.80	-12.1%	4.2%	inhibition at 10 µM (hERG (KCNH2) [8]): 41%; ED50 (Mus musculus): 2.8 mg/kg
c1cc([C@H]2CC[C@H](N3CCCC3)CC2)ccc1OCCCN1CCCCC1	–	4.82	9.60	9.48	–	–	pIC50 (Cytochrome P450 2D6): < 4.00; inhibition at 10 µM (hERG (KCNH2) [8]): 22%; inhibition at 1 µM (hERG (KCNH2) [11]): 14%; ED50 (Mus musculus): 3 mg/kg
O=C1CCC(c2ccc(OCCCN3CCCCC3)cc2)CC1	3.8%	–	8.77	–	21.4%	4.1%	–

Source: ChEMBL document CHEMBL1821619 (Bioorg Med Chem Lett, 2011)
